Measurements reported in publication PMC7413021 (The Journal of nutritional biochemistry, 2016).

Assay: Measurement of phenolics in plasma
Format: in vivo
Details: 2 months old male mice fed diet containing 25% dried plum for 4 weeks
Summary of the method: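 Male C57Bl/6 mice, 2 months old, fed control AIN-93G or diet with 25% test material for 4 weeks (n=8/group). At euthanasia, blood was drawn into lithium-heparin tubes and spun at 6500 rpm for 10 min at 4°C. Plasma was acidified 4:1 with 1% ascorbic acid in saline, purged with nitrogen and stored at −80°C. Quercetin glycosides and caffeic and gallic acid derivatives were profiled by LC/TOF-MS.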

plasma concentration, CMin [nM]	plasma concentration, Caverage [nM]	SMILES
3270	4990 ± 440	COc1cc(CCC(=O)O)ccc1O[C@@H]1O[C@H](C(=O)O)[C@@H](O)[C@H](O)[C@H]1O [Dihydroferulic acid 4-O-glucuronide]
20	800 ± 210	COc1ccc(/C=C/C(=O)O)cc1O[C@@H]1O[C@H](C(=O)O)[C@@H](O)[C@H](O)[C@H]1O [Isoferulic acid 3-O-glucuronide]
420	1390 ± 310	COc1ccc(CCC(=O)O)cc1O[C@@H]1O[C@H](C(=O)O)[C@@H](O)[C@H](O)[C@H]1O [Dihydroisoferulic acid 3-O-glucuronide]

SMILES	plasma concentration, CMin [nM]	plasma concentration, Caverage [nM]
COc1cc(/C=C/C(=O)O)ccc1O[C@@H]1O[C@H](C(=O)O)[C@@H](O)[C@H](O)[C@H]1O [Ferulic acid 4-O-glucuronide]	1100	3060 ± 450
